# Experimental data from ChEMBL document CHEMBL3751760, “Discovery of Novel Potent and Selective Agonists at the Melanocortin-3 Receptor” (J Med Chem, 2015).
# pEC50, pIC50: −log10 of the molar value. Calls of active or inactive are those of the source. No cut-off for these calls is given here. Where a SMILES comes first, the peptide text is derived from it. Bridges are numbered along the chain shown (N, C = ends). [ ]: non-standard residue; d: D form. d2Nal = N[C@H](Cc1ccc2ccccc2c1)C(=O)O; Nle = CCCC[C@H](N)C(=O)O
# Key:
# [1] = target: T1, Melanocortin receptor 4 (Homo sapiens, UniProt P32245); assay: Agonist activity at human melanocortin 4 receptor expressed in HEK293 cells assessed as intracellular cAMP accumulation at 10 uM incubated for 3 mins in presence of IBMX; type: functional, cell-based
# Outline: (§1)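 Stably transfected HEK293 cells were grown in MEM with 10% FBS, penicillin/streptomycin and 1 mM sodium pyruvate, and seeded 48 h before assay to 100000 cells/well. Cells were preincubated 1 min at 37 °C in EBSS with IBMX (0.5 mM), then exposed to peptide for 3 min at 37 °C. The reaction was stopped with ice-cold Tris/EDTA, lysates were boiled 15 min, and cAMP was read by competitive binding kit.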
# [2] = target: T2, Melanocyte-stimulating hormone receptor (Homo sapiens, UniProt Q01726); assay: Agonist activity at human melanocortin 1 receptor expressed in HEK293 cells assessed as increase in intracellular cAMP accumulation incubated for 3 mins relative to MT-2; type: functional, cell-based
# Outline: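 Stably transfected HEK293 cells grown in MEM with 10% FBS, penicillin/streptomycin and 1 mM sodium pyruvate, seeded 48 h ahead to 100000 cells/well. Cells preincubated 1 min at 37 °C in EBSS with IBMX (0.5 mM), then exposed to a concentration series for 3 min at 37 °C. Stopped with ice-cold Tris/EDTA, boiled 15 min, cAMP measured by competitive binding kit. Maximal cAMP expressed relative to the MT-II maximum; N = 4.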
# [3] = target: T3, Melanocortin receptor 5 (Homo sapiens, UniProt P33032); assay: Agonist activity at human melanocortin 5 receptor expressed in HEK293 cells assessed as intracellular cAMP accumulation at 10 uM incubated for 3 mins in presence of IBMX; type: functional, cell-based; outline: as §1
# [4] = target: T4, Melanocortin receptor 3 (Homo sapiens, UniProt P41968); assay: Displacement of 125I-labeled [Nle4,DPhe7]-alpha-MSH from human melanocortin 3 receptor expressed in HEK293 cells incubated for 40 mins by gamma counting analysis; type: cell-based
# [5] = target: T2, Melanocyte-stimulating hormone receptor; assay: Displacement of 125I-labeled [Nle4,DPhe7]-alpha-MSH from human melanocortin 1 receptor expressed in HEK293 cells incubated for 40 mins by gamma counting analysis; type: cell-based
# Outline: (§2)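 Whole-cell competition on stably transfected HEK293 cells, 100000 cells/well, seeded 48 h ahead. Binding buffer: MEM with Earle's salts, 25 mM HEPES pH 7.4, 0.2% BSA, 1 mM 1,10-phenanthroline, leupeptin, bacitracin. After washing, cells lysed with NaOH/Triton X-100 and read by γ counting.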
# [6] = target: T2, Melanocyte-stimulating hormone receptor; assay: Agonist activity at human melanocortin 1 receptor expressed in HEK293 cells assessed as intracellular cAMP accumulation incubated for 3 mins in presence of IBMX; type: functional, cell-based
# Outline: (§3)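 HEK293 cells stably expressing the receptor were grown in MEM with 10% FBS and seeded 48 h ahead to 100000 cells/well. Cells were preincubated in EBSS with IBMX (0.5 mM) for 1 min at 37 °C, then given varied peptide concentrations for 3 min at 37 °C. The reaction was stopped with ice-cold Tris/EDTA, lysates were boiled 15 min, and cAMP was read by competitive binding kit.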
# [7] = target: T3, Melanocortin receptor 5; assay: Displacement of 125I-labeled [Nle4,DPhe7]-alpha-MSH from human melanocortin 5 receptor expressed in HEK293 cells at 10 uM incubated for 40 mins by gamma counting analysis; type: cell-based
# Outline: as §2, with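 “bacitracin. Unlabeled peptide plus 125I-[Nle4,DPhe7]-α-MSH (0.1386 nM, 100000 cpm/well) for 40 min at 37 °C.” for “bacitracin.”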
# [8] = target: T4, Melanocortin receptor 3; assay: Agonist activity at human melanocortin 3 receptor expressed in HEK293 cells assessed as intracellular cAMP accumulation at 10 uM incubated for 3 mins in presence of IBMX; type: functional, cell-based; outline: as §1
# [9] = target: T1, Melanocortin receptor 4; assay: Displacement of 125I-labeled [Nle4,DPhe7]-alpha-MSH from human melanocortin 4 receptor expressed in HEK293 cells incubated for 40 mins by gamma counting analysis; type: cell-based
# [10] = target: T4, Melanocortin receptor 3; assay: Agonist activity at human melanocortin 3 receptor expressed in HEK293 cells assessed as increase in intracellular cAMP accumulation incubated for 3 mins relative to MT-2; type: functional, cell-based
# Outline: (§4)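 Same cAMP protocol in stably transfected HEK293 cells: IBMX (0.5 mM) preincubation for 1 min, then a peptide concentration series for 3 min at 37 °C, and cAMP measured by competitive binding kit.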
# [11] = target: T3, Melanocortin receptor 5; assay: Agonist activity at human melanocortin 5 receptor expressed in HEK293 cells assessed as increase in intracellular cAMP accumulation incubated for 3 mins relative to MT-2; type: functional, cell-based; outline: as §4
# [12] = target: T1, Melanocortin receptor 4; assay: Agonist activity at human melanocortin 4 receptor expressed in HEK293 cells assessed as increase in intracellular cAMP accumulation incubated for 3 mins relative to MT-2; type: functional, cell-based
# Outline: as §4, with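 “kit. Act% max = highest cAMP level reached by the peptide divided by the highest level reached by MT-II, in percent.” for “kit.”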
# [13] = target: T2, Melanocyte-stimulating hormone receptor; assay: Displacement of 125I-labeled [Nle4,DPhe7]-alpha-MSH from human melanocortin 1 receptor expressed in HEK293 cells at 10 uM incubated for 40 mins by gamma counting analysis; type: cell-based
# Outline: as §2, with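 “bacitracin. Unlabeled peptide plus 125I-[Nle4,DPhe7]-α-MSH (0.1386 nM, 100000 cpm/well) for 40 min at 37 °C.” for “bacitracin.”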
# [14] = target: T3, Melanocortin receptor 5; assay: Agonist activity at human melanocortin 5 receptor expressed in HEK293 cells assessed as intracellular cAMP accumulation incubated for 3 mins in presence of IBMX; type: functional, cell-based; outline: as §3
# [15] = target: T3, Melanocortin receptor 5; assay: Displacement of 125I-labeled [Nle4,DPhe7]-alpha-MSH from human melanocortin 5 receptor expressed in HEK293 cells incubated for 40 mins by gamma counting analysis; type: cell-based
# [16] = target: T1, Melanocortin receptor 4; assay: Agonist activity at human melanocortin 4 receptor expressed in HEK293 cells assessed as intracellular cAMP accumulation incubated for 3 mins in presence of IBMX; type: functional, cell-based; outline: as §3
# [17] = target: T4, Melanocortin receptor 3; assay: Agonist activity at human melanocortin 3 receptor expressed in HEK293 cells assessed as intracellular cAMP accumulation incubated for 3 mins in presence of IBMX; type: functional, cell-based; outline: as §3
# T1 sequence (P32245 whole entry): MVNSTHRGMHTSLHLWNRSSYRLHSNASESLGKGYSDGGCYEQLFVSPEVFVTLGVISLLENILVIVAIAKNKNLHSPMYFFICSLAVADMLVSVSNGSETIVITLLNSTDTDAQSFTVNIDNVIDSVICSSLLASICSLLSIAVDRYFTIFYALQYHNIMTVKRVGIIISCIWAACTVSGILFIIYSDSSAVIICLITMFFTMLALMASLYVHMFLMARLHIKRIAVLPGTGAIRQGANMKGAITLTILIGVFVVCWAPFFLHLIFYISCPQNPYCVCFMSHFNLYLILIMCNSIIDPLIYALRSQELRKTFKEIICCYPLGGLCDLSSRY
# T4 sequence (P41968 whole entry): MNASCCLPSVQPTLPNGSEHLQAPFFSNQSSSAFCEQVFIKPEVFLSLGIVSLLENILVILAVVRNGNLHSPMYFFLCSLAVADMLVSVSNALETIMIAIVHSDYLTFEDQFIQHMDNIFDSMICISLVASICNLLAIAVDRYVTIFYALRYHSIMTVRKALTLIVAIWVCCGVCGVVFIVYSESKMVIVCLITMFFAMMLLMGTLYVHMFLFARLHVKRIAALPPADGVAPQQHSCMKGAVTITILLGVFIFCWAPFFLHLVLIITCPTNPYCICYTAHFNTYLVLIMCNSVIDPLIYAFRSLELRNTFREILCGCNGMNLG
# T3 sequence (P33032 whole entry): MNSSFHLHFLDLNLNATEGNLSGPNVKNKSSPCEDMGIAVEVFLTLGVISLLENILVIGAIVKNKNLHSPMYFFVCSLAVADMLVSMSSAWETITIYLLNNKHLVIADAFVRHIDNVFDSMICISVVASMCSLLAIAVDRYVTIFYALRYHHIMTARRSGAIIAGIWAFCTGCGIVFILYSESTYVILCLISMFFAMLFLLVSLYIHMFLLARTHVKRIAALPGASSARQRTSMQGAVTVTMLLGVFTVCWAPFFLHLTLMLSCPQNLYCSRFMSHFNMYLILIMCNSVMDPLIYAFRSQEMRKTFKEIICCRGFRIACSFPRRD
smiles,measurement,setting,value
CCCC[C@H](NC(C)=O)C(=O)N[C@H]1CC(=O)NCCCC[C@@H](C(N)=O)NC(=O)[C@H](Cc2c[nH]c3ccccc23)NC(=O)[C@H](CCCNC(=N)N)NC(=O)[C@@H](Cc2ccccc2)NC(=O)[C@@H]2CCCN2C(=O)[C@@H]2CCCN2C1=O (Ac-[Nle]DPP[dF]RWK-NH2; lactam 2-8),Activity,[1],0%
same,%max,[2],100%
same,Activity,[3],0%
same,pIC50,[4],6.23
same,pIC50,[5],< 5.30
same,pEC50,[6],6.07
same,inhibition,[7],inactive
same,Activity,[8],0%
same,pIC50,[9],5.89
CCCC[C@@H](NC(C)=O)C(=O)N[C@H]1CC(=O)NCCCC[C@@H](C(N)=O)NC(=O)[C@@H](Cc2c[nH]c3ccccc23)NC(=O)[C@@H](CCCNC(=N)N)NC(=O)[C@@H](Cc2ccccc2)NC(=O)[C@@H]2CCCN2C(=O)[C@H](Cc2c[nH]c3ccccc23)NC1=O,%max,[2],100%
same,%max,[10],0%
same,%max,[11],89%
same,%max,[12],84%
CCCC[C@H](NC(C)=O)C(=O)N[C@@H]1CC(=O)NCCCC[C@H](C(N)=O)NC(=O)[C@H](Cc2c[nH]c3ccccc23)NC(=O)[C@H](CCCNC(=N)N)NC(=O)[C@H](Cc2ccc3ccccc3c2)NC(=O)[C@H]2CCCN2C(=O)[C@@H](Cc2c[nH]c3ccccc23)NC1=O,%max,[2],100%
same,inhibition,[13],inactive
CCCC[C@H](NC(C)=O)C(=O)N[C@H]1CC(=O)NCCCC[C@@H](C(N)=O)NC(=O)[C@H](Cc2c[nH]c3ccccc23)NC(=O)[C@H](CCCNC(=N)N)NC(=O)[C@@H](Cc2ccc3ccccc3c2)NC(=O)[C@@H]2CCCN2C(=O)[C@H](Cc2c[nH]c3ccccc23)NC1=O,pEC50,[6]; hek293,< 6.00
CCCC[C@H](NC(C)=O)C(=O)N[C@H]1CC(=O)NCCCC[C@@H](C(N)=O)NC(=O)[C@H](Cc2c[nH]c3ccccc23)NC(=O)[C@H](CCCNC(=N)N)NC(=O)[C@@H](Cc2ccccc2)NC(=O)[C@@H]2CCCN2C(=O)[C@H](Cc2c[nH]c3ccccc23)NC1=O,pIC50,[4]; hek293,6.24
same,pIC50,[5]; hek293,< 5.30
same,pEC50,[14],7.14
same,pEC50,[6]; hek293,7.59
same,pIC50,[15],< 6.00
same,pIC50,[9]; hek293,< 6.00
same,pEC50,[16],6.66
same,pEC50,[17],< 6.00
CCCC[C@H](NC(C)=O)C(=O)N[C@H]1CC(=O)NCCCC[C@@H](C(N)=O)NC(=O)[C@H](Cc2c[nH]c3ccccc23)NC(=O)[C@H](CCCNC(=N)N)NC(=O)[C@@H](Cc2ccc3ccccc3c2)NC(=O)[C@@H]2CCCN2C(=O)[C@@H]2CCCN2C1=O (Ac-[Nle]DPP[d2Nal]RWK-NH2; lactam 2-8),%max,[2],100%
same,pIC50,[5],< 5.30
